Where two headings read alike, the source gives them in different places.
Test system: East Asian patients with advanced nonhematologic malignancies
Assay type: in vivo, human
Summary of the method: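 AEs were graded by NCI CTCAE v4.03 in all patients receiving ≥ 1 oral dose, given once daily or once weekly in 28-day cycles for up to 12 months. Follow-up lasted 30 days after the last dose. Entry required ECOG 0–1, fasting glucose ≤ 130 mg/dL and triglycerides ≤ 300 mg/dL. Summaries were descriptive.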

[1] = QW dose escalation 20 mg (n = 3)
[2] = QW dose escalation 30 mg (n = 3)

## CC(C)n1nc(-c2ccc3oc(N)nc3c2)c2c(N)ncnc21 [sapanisertib]
QW arm
  Treatment-related AE hyperglycemia: 50%
  Treatment-related AE nausea: 100%
[1]
  AEs resulting in discontinuation: 0 n (%)
  AEs resulting in dose interruption: 2 (67) n (%)
  AEs resulting in dose reduction: 0 n (%)
  Any AE: 3 (100) n (%)
  Any grade ≥ 3 AE: 3 (100) n (%)
  On-study deaths: 0 n (%)
  SAEs: 2 (67) n (%)
  Treatment-related AE: 3 (100) n (%)
  Treatment-related SAEs: 1 (33) n (%)
  Treatment-related grade ≥ 3 AE: 1 (33) n (%)
[2]
  AEs resulting in discontinuation: 1 (33) n (%)
  AEs resulting in dose interruption: 1 (33) n (%)
  AEs resulting in dose reduction: 0 n (%)
  Any AE: 3 (100) n (%)
  Any grade ≥ 3 AE: 1 (33) n (%)
  On-study deaths: 0 n (%)
  SAEs: 1 (33) n (%)
  Treatment-related AE: 3 (100) n (%)
  Treatment-related SAEs: 0 n (%)
  Treatment-related grade ≥ 3 AE: 0 n (%)
QW dosing n = 6
  AE by preferred term: Abdominal pain: 1 (17) n (%)
  AE by preferred term: Alanine aminotransferase increased: 3 (50) n (%)
  AE by preferred term: Anemia: 1 (17) n (%)
  AE by preferred term: Aspartate aminotransferase increased: 3 (50) n (%)
  AE by preferred term: Blood alkaline phosphatase increased: 4 (67) n (%)
  AE by preferred term: Blood bilirubin increased: 2 (33) n (%)
  AE by preferred term: Decreased appetite: 3 (50) n (%)
  AE by preferred term: Diarrhea: 1 (17) n (%)
  AE by preferred term: Erythema: 1 (17) n (%)
  AE by preferred term: Fatigue: 2 (33) n (%)
  AE by preferred term: Gamma-glutamyltransferase increased: 2 (33) n (%)
  AE by preferred term: Headache: 1 (17) n (%)
  AE by preferred term: Hiccups: 2 (33) n (%)
  AE by preferred term: Hyperglycemia: 4 (67) n (%)
  AE by preferred term: Hypokalemia: 1 (17) n (%)
  AE by preferred term: Lymphocyte count decreased: 1 (17) n (%)
  AE by preferred term: Nausea: 6 (100) n (%)
  AE by preferred term: Platelet count decreased: 1 (17) n (%)
  AE by preferred term: Pyrexia: 1 (17) n (%)
  AE by preferred term: Stomatitis: 2 (33) n (%)
  AE by preferred term: Vomiting: 3 (50) n (%)
  AE by preferred term: Weight decreased: 3 (50) n (%)
  Grade ≥ 3 AE: Alanine aminotransferase increased: 1 (17) n (%)
  Grade ≥ 3 AE: Aspartate aminotransferase increased: 1 (17) n (%)
  Grade ≥ 3 AE: Cholangitis acute: 1 (17) n (%)
  Grade ≥ 3 AE: Enteritis: 1 (17) n (%)
  Grade ≥ 3 AE: Gamma-glutamyltransferase increased: 2 (33) n (%)
  Grade ≥ 3 AE: Hyperglycemia: 1 (17) n (%)
  Grade ≥ 3 AE: Lymphocyte count decreased: 1 (17) n (%)
  Grade ≥ 3 AE: Malignant neoplasm progression: 1 (17) n (%)
  Patients with ≥ 1 grade 3 or higher AE: 4 (67) n (%)
QW total (n = 6)
  AEs resulting in discontinuation: 1 (17) n (%)
  AEs resulting in dose interruption: 3 (50) n (%)
  AEs resulting in dose reduction: 0 n (%)
  Any AE: 6 (100) n (%)
  Any grade ≥ 3 AE: 4 (67) n (%)
  On-study deaths: 0 n (%)
  SAEs: 3 (50) n (%)
  Treatment-related AE: 6 (100) n (%)
  Treatment-related SAEs: 1 (17) n (%)
  Treatment-related grade ≥ 3 AE: 1 (17) n (%)
Total n = 28
  AE by preferred term: Abdominal pain: 4 (14) n (%)
  AE by preferred term: Alanine aminotransferase increased: 7 (25) n (%)
  AE by preferred term: Anemia: 6 (21) n (%)
  AE by preferred term: Aspartate aminotransferase increased: 9 (32) n (%)
  AE by preferred term: Blood alkaline phosphatase increased: 4 (14) n (%)
  AE by preferred term: Blood bilirubin increased: 2 (7) n (%)
  AE by preferred term: Constipation: 4 (14) n (%)
  AE by preferred term: Decreased appetite: 14 (50) n (%)
  AE by preferred term: Diarrhea: 3 (11) n (%)
  AE by preferred term: Erythema: 3 (11) n (%)
  AE by preferred term: Erythema multiforme: 2 (7) n (%)
  AE by preferred term: Fatigue: 9 (32) n (%)
  AE by preferred term: Gamma-glutamyltransferase increased: 4 (14) n (%)
  AE by preferred term: Gastrointestinal inflammation: 2 (7) n (%)
  AE by preferred term: Headache: 3 (11) n (%)
  AE by preferred term: Hiccups: 2 (7) n (%)
  AE by preferred term: Hyperglycemia: 13 (46) n (%)
  AE by preferred term: Hypokalemia: 4 (14) n (%)
  AE by preferred term: Lymphocyte count decreased: 5 (18) n (%)
  AE by preferred term: Nausea: 17 (61) n (%)
  AE by preferred term: Neutrophil count decreased: 2 (7) n (%)
  AE by preferred term: Platelet count decreased: 7 (25) n (%)
  AE by preferred term: Pruritus: 2 (7) n (%)
  AE by preferred term: Pyrexia: 5 (18) n (%)
  AE by preferred term: Rash erythematous: 2 (7) n (%)
  AE by preferred term: Rash maculo-papular: 5 (18) n (%)
  AE by preferred term: Rash pustular: 2 (7) n (%)
  AE by preferred term: Stomatitis: 16 (57) n (%)
  AE by preferred term: Urticaria: 3 (11) n (%)
  AE by preferred term: Vomiting: 8 (29) n (%)
  AE by preferred term: Weight decreased: 10 (36) n (%)
  AE by preferred term: White blood cell count decreased: 4 (14) n (%)
  Grade ≥ 3 AE: Acute myocardial infarction: 1 (4) n (%)
  Grade ≥ 3 AE: Alanine aminotransferase increased: 1 (4) n (%)
  Grade ≥ 3 AE: Aspartate aminotransferase increased: 2 (7) n (%)
  Grade ≥ 3 AE: Blood creatine phosphokinase increased: 1 (4) n (%)
  Grade ≥ 3 AE: Cholangitis acute: 1 (4) n (%)
  Grade ≥ 3 AE: Decreased appetite: 1 (4) n (%)
  Grade ≥ 3 AE: Diarrhea: 1 (4) n (%)
  Grade ≥ 3 AE: Enteritis: 1 (4) n (%)
  Grade ≥ 3 AE: Gamma-glutamyltransferase increased: 3 (11) n (%)
  Grade ≥ 3 AE: Gastrointestinal inflammation: 1 (4) n (%)
  Grade ≥ 3 AE: Genital herpes: 1 (4) n (%)
  Grade ≥ 3 AE: Gingivitis: 1 (4) n (%)
  Grade ≥ 3 AE: Hyperglycemia: 1 (4) n (%)
  Grade ≥ 3 AE: Jaundice cholestatic: 1 (4) n (%)
  Grade ≥ 3 AE: Lymphocyte count decreased: 3 (11) n (%)
  Grade ≥ 3 AE: Malignant neoplasm progression: 1 (4) n (%)
  Grade ≥ 3 AE: Nausea: 2 (7) n (%)
  Grade ≥ 3 AE: Neutrophil count decreased: 1 (4) n (%)
  Grade ≥ 3 AE: Platelet count decreased: 1 (4) n (%)
  Grade ≥ 3 AE: Post herpetic neuralgia: 1 (4) n (%)
  Grade ≥ 3 AE: Pruritus: 1 (4) n (%)
  Grade ≥ 3 AE: Rash maculo-papular: 2 (7) n (%)
  Grade ≥ 3 AE: Rash pustular: 1 (4) n (%)
  Grade ≥ 3 AE: Renal impairment: 1 (4) n (%)
  Grade ≥ 3 AE: Sepsis: 1 (4) n (%)
  Grade ≥ 3 AE: Stomatitis: 2 (7) n (%)
  Grade ≥ 3 AE: Urticaria: 1 (4) n (%)
  Grade ≥ 3 AE: White blood cell count decreased: 1 (4) n (%)
  Patients with ≥ 1 grade 3 or higher AE: 18 (64) n (%)
Across all doses
  Patients reporting at least one AE: 100%
Both arms
  Discontinued treatment due to AEs: Four
Whole study
  On-study deaths: no on-study deaths

Source: PMC8994735 (Targeted Oncology, 2021)
